RAD54 inh: blocks human RAD54 Holliday junction branch migration; Q92698; FAM/BHQ fluorescence; inhibition, % at 10.4 µM; actives 0.14% (n = 360,000); AID 602329;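 active = mean normalized replicate activity at least 40 and at least half of replicates scoring 40 or more; inconclusive = only one of the two criteria met; inactive = mean below 40 and under half of replicates reaching 40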;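 also: inhibitors cause a drop in the FAM fluorescence signal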
FN deposition inh: fibronectin deposition inhibition; AH1F fibroblasts, Alexa488-fibronectin deposition fluorescence, overnight; inhibition, % at 12.6 µM; actives 0.086% (n = 350,000); AID 743247;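 active = mean inhibition across replicates of 30% or more, regardless of how many single replicates reach that level; inconclusive = mean under 30% yet at least half of replicates reach 30%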
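Assay system: AH1F fibroblasts / Quantity: 10000 cells per well / Medium: DMEM plus 2% serum, read in PBS / Reagent: labelled fibronectin 24 nM / Dosing: single dose, pinned / Times: 1 h cell attachment, overnight exposure to compound and label / Signal: fluorescence, ex 485 nm, em 525 nm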
RAD52 anneal inh: inhibitors of human RAD52 DNA annealing. P43351. recombinant RAD52 DNA annealing, FRET fluorescence. inhibition, % at 18.7 µM. actives 0.46% (n = 360,000);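 active = every replicate showing at least 50% inhibition; inconclusive = mean inhibition at least 50% but not in every replicate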
Target sequence (P43351 whole entry, looked up): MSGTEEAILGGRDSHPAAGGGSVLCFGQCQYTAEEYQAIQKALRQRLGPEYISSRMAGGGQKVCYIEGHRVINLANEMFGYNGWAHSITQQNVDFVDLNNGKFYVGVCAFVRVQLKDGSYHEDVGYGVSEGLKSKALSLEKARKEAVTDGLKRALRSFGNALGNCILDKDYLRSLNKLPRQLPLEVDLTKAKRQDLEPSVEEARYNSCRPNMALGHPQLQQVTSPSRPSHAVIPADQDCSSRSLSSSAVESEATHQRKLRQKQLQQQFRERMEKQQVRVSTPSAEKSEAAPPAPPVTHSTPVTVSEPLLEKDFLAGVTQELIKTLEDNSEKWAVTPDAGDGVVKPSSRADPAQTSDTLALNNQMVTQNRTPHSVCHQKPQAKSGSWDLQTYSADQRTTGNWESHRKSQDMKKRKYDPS
N-glyco inh: blocks N-linked glycosylation in D54 reporter cells; AID 588692; D54 ERlucT glycosylation luciferase reporter, 24 h; percent of 100 nM tunicamycin response; reporter increase, % at 12.5 µM; actives 0.23% (n = 360,000);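 active = mean luciferase reporter signal, scaled so untreated is 0 and the glycosylation-blocking control 100, at or above a set limit in every replicate; inconclusive = mean reaches the limit but not every replicate does; inactive = mean below the limit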;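 also: luciferase carries N-glycosylation sites so blocking glycosylation raises the light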
AF4-AF9 inh: blocks AF4 peptide binding to human AF9 | AlphaScreen, biotin-AF4 peptide binding to FLAG-AF9 | inhibition, % at 10 µM | actives 0.47% (n = 350,000);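 active = every replicate reaching a set inhibition limit, whatever the replicate mean, cut at about 25% in these data; inconclusive = mean inhibition reaches that limit but some replicates miss it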
RAD52 DNA ctr: counter-screen for RAD52 inhibitors: DNA binding compounds | shares compounds with RAD52 anneal inh | Salmon sperm DNA/acridine orange FP displacement | AC50, µM | actives 8% (n = 1,000) | AID 652128;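 active = fitted half-maximal concentration for signal loss at or below twice the highest dose tested, in every separate run, actives reach about 64 µM in these data; inconclusive = runs disagree, or flat partial signal loss, or poor fit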
Numbers stand for hits; 0 = inactive; ? = inconclusive; - = no result shown; ! = not confirmed by another sample. Hits are enriched below; roughly 0.92% of the tested compounds scored in any of these assays.

SMILES	RAD54 inh	FN deposition inh	RAD52 anneal inh	N-glyco inh	AF4-AF9 inh	RAD52 DNA ctr
CN(C)CCCNC(=O)/C(=C\c1ccc(-c2ccc(Br)cc2)o1)NC(=O)c1ccccc1	?	0	62	0	29	0
C[C@@H]1CN([C@@H](C)CO)C(=O)c2cc(NC(=O)CCC(F)(F)F)ccc2O[C@@H]1CN(C)Cc1ccc(Oc2ccccc2)cc1	0	-	0	-	0	-
Cc1sc2nc(CN3CCCCC3)nc(Nc3ccc4c(c3)OCCO4)c2c1C	-	0	72	0	0	0
CN1CCc2c(sc(N)c2C(=O)O)C1	-	0	74	0	?	0
Cc1ccc(C)n1-c1nnc(N2CCC(C(=O)N3CCN(C)CC3)CC2)s1	0	0	56	0	0	0
C[C@@H]1CN([C@H](C)CO)S(=O)(=O)c2ccc(-c3ccc(C#N)cc3)cc2O[C@@H]1CN(C)Cc1ccccn1	0	-	0	-	0	-
CCN1CCN(Cc2ccc(NC(=O)c3cc(NC(=O)c4cc(-c5ccc(OC)cc5)n[nH]4)cc(OC)c3)cc2C(F)(F)F)CC1	0	0	0	0	0	-
COc1cc(N=Nc2ccccc2C(=O)O)ccc1O	0	0	0	0	0	-
CCN1CCN(Cc2ccc(NC(=O)c3cc(NC(=O)c4ccno4)cc(OC)c3)cc2C(F)(F)F)CC1	0	0	57!	0	0	0
COc1cccc(S(=O)(=O)Nc2ccc3c(c2)OC[C@H](C)N(Cc2ccccc2F)C[C@H](C)[C@H](OC)CN(C)C3=O)c1	0	0	0	-	0	-
O=C(NCCc1ccc(Cl)cc1)C1CCC(CNc2nc(=S)[nH]c3ccccc23)CC1 (centres undefined)	0	0	0	0	0	-
CN/C(=C/[N+](=O)[O-])NCCSCc1ccc(CN(C)C)o1	0	0	55	0	0	0
Cc1ccc(C(=O)N/C(=C\c2ccc(-c3ccc(Cl)cc3)o2)C(=O)NCCCN(C)C)cc1	-	0	52	0	0	0
N#Cc1nc(COc2ccccc2)oc1N1CCCC1	0	-	-	0	-	-
COc1cc2nc(Nc3ccc(C)c(C)c3)nc(N)c2cc1OC	0	0	91	0	26	0
CN1[C@@H]2c3ccc(-c4cncnc4)c(=O)n3C[C@@H]2[C@@H](CO)[C@@H]1C(=O)N1CCc2ccccc2C1	-	-	-	-	0	-
Clc1ccc(-c2csc(N3CCCCCC3)n2)cc1	0	0	0	0	0	-
Cc1cccc2sc(N(CCCN(C)C)C(=O)COc3ccc(Cl)cc3)nc12	-	0	50	0	0	0
C/C=C/c1ccc([C@@H]2[C@H](CO)N(CC3CC3)C23CN(C(=O)COC)C3)cc1	-	0	0	-	0	-
CN1CCN(CCCNC(=O)c2cc3c(=O)n(C)c4ccccc4c3s2)CC1	63	0	62	0	0	0
COc1ccc(S(=O)(=O)Nc2ccc3c(c2)C(=O)N([C@H](C)CO)C[C@H](C)[C@@H](CN(C)C(=O)Nc2ccccc2)OCCCC[C@@H](C)O3)cc1	0	0	-	-	-	-
Cc1cc(/C=C2\Sc3ccccc3N2C)cc(C)[n+]1CC1CCCO1 (centres undefined)	-	0	51	38	0	0
N#Cc1ccc(-c2ccc3c(c2)[C@H]2[C@H](CCN2C(=O)C2CC2)[C@@H](CO)N3)cc1	0	0	0	-	0	-
O=C(O)CCCCNCc1ccccc1	0	0	-	0	-	-
CCN1CCN(Cc2ccc(NC(=O)c3ccc(C)c(NC(=O)c4csc(-c5ccncc5)n4)c3)cc2C(F)(F)F)CC1	0	0	75	0	0	0
COc1cc(OC)cc(C(=O)N2CCN(C(=O)c3ccc(OC)c(OC)c3)CC2)c1	0	0	-	0	-	-
COCCN1CCn2c(nc3cc(Nc4nnc(C)c5ccccc45)ccc32)C1	-	0	72	0	0	0
COc1cccc(S(=O)(=O)NCC(=O)N2CCCCCC2)c1	0	0	108	0	0	0
O=C(Nc1cc(F)ccc1F)N1C[C@H]2[C@@H](c3ccccc31)[C@H](CO)N2CC1CCCC1	0	-	0	-	-	-
